{"source": "PubChem BioAssay AID617", "about": "(SRMLSC, 2007)"}
{"tested_on": "E. coli BW25113 ΔtolC growth inhibition, OD615", "assay": "E. coli ΔtolC antibacterial growth inhibition – strain BW25113 ΔtolC::kan, dose response (AID 617)", "procedure,_shortened": "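System – E. coli BW25113 ΔtolC::kan bacteria · Input – inoculum from 1:1000-diluted 1.5 h subculture · Buffer or medium – LB plus kanamycin · Compound – serial dilution series of compound · Timing – bacterial growth with compound for 20 h, 37 °C · Measured by – OD615 · Read-out basis – growth-inhibition IC50 from four-parameter logistic curve, bounds set to 0% and 100% · Benchmarks – chloramphenicol 30 µM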", "units": {"IC50": "µM"}}
{"smiles": "COC(=O)c1ccc(/C(O)=C(\\C#N)c2nc3ccccc3s2)cc1", "IC50": 2.51}
{"smiles": "O=C(NCc1ccco1)c1cnn2c1NC(c1ccc(Br)cc1)CC2C(F)(F)F", "note": "(stereo not given)", "IC50": 12.8}
{"smiles": "O=C(C1CCCCC1)N1CCC(c2nc3c(nnn3Cc3c(F)cccc3Cl)c(=O)[nH]2)CC1", "IC50": 18.2}
{"smiles": "CC1CCCN(c2ccc(C(=O)NCCc3ccccc3)cn2)C1", "note": "(stereo not given)", "IC50": 49.4}
{"smiles": "CCOC(=O)c1cc2oc(C)cc2n1CC(=O)OC1CCCCC1", "IC50": 17.6}
{"smiles": "O=C(CSc1nc2ccccc2[nH]1)Nc1cc(C(F)(F)F)ccc1N1CCOCC1", "IC50": 5.96}
{"smiles": "CCOC(=O)c1c(-c2ccc(OC)cc2)oc2ccc(OC(=O)N(C)C)cc12", "IC50": 12.9}
{"smiles": "CCOC(=O)c1cccc2c1-c1ccccc1/C2=N/O", "IC50": 97.1}
{"smiles": "O=C(Nc1ncc(Br)s1)C(Cc1ccccc1)n1cccc1", "note": "(stereo not given)", "IC50": 3.21}
{"smiles": "Nc1c(C(=O)NCCc2ccccc2)c2nc3ccccc3nc2n1CCN1CCOCC1", "IC50": 12.4}
{"smiles": "COc1ccc(-c2cc(C(=O)N3CCc4ccccc4C3)no2)cc1OC", "IC50": 16.6}
{"smiles": "CN(c1cccc(NC(=O)Nc2cccc(Cl)c2)c1)S(C)(=O)=O", "IC50": 12.7}
{"smiles": "COc1ccccc1-c1cc(C(=O)NC(C)c2ccccc2)no1", "note": "(stereo not given)", "IC50": 37.7}
{"smiles": "CCOC(=O)C1CCN(C(c2cccnc2)c2c(NC(=O)c3ccco3)sc(C)c2C)CC1", "note": "(stereo not given)", "IC50": 13.6}
{"smiles": "COc1ccc(S(=O)(=O)C(C#N)c2nc3ccccc3nc2N2CCCC(C)C2)cc1", "note": "(stereo not given)", "IC50": 6.97}
{"smiles": "O=C(Nc1ccc2c(c1)CCC2)C1COc2ccccc2O1", "note": "(stereo not given)", "IC50": 12.2}
{"smiles": "N#Cc1nc(-c2ccc(OCc3ccccc3)cc2)oc1NCCCn1ccnc1", "IC50": 6.08}
{"smiles": "N#Cc1ccc(NC(=O)Nc2ccc(Cl)cc2)cc1", "IC50": 0.52}
{"smiles": "O=C(Nc1ccc(C(F)(F)F)cc1)C1CCCN1S(=O)(=O)c1cccc2cccnc12", "note": "(stereo not given)", "IC50": 22.6}
{"smiles": "O=C(Nc1nnc(-c2ccc3c(c2)CCCC3)o1)C1COc2ccccc2O1", "note": "(stereo not given)", "IC50": 0.45}
{"smiles": "CCOC(=O)c1cnc(-n2nc(C)cc2C)nc1NC1CCCCC1", "IC50": 0.54}
{"smiles": "O=c1cc(O)c2c(=O)n3c4c(cccc4c2o1)CCC3", "IC50": 2.82}
{"smiles": "CC(C)(C)C1CCC2(CC1)C(C#N)=C(SCC(=O)NC1CCCCC1)NC(=O)C2C#N", "note": "(stereo not given)", "IC50": 6.1}
{"smiles": "Cc1cc(C(=O)CSc2nc3ccccc3o2)c(C)n1C1CC1", "IC50": 7.02}
{"smiles": "CCc1ccccc1NS(=O)(=O)c1ccc2[nH]cc(C(=O)NCc3ccco3)c(=O)c2c1", "IC50": 22}
{"smiles": "COc1ccc(-c2cnc(SCC(=O)Nc3ccc4c(c3)OCO4)n2Cc2ccco2)cc1", "IC50": 11.1}
{"smiles": "Oc1c(CN2CCc3ccccc3C2)cc(Cl)c2cccnc12", "IC50": 8.71}
{"smiles": "Cc1ccc(-c2csc(N(CC3CCCO3)C(=O)c3ccco3)n2)cc1", "note": "(stereo not given)", "IC50": 20.8}
{"smiles": "Fc1cccc(Cl)c1Cn1nnc(-c2ccc3c(c2)OCO3)n1", "IC50": 20.3}
{"smiles": "CCn1c(SCC(=O)OC2CCCCC2)nc2ccccc2c1=O", "IC50": 11.8}
{"smiles": "O=C(CN1CCN(S(=O)(=O)c2ccc(F)cc2)CC1)Nc1ccc(Cl)c(C(F)(F)F)c1", "IC50": 9.07}
{"smiles": "Cc1cc(OCCCC(=O)N2CCCCC2)cc(C)c1Cl", "IC50": 28.2}
{"smiles": "O=C(Nc1nc(-c2cc(Cl)sc2Cl)cs1)c1cccs1", "IC50": 1.69}
{"smiles": "Cc1cccc(S(=O)(=O)C(C#N)c2nc3ccccc3nc2N2CC(C)OC(C)C2)c1", "note": "(stereo not given)", "IC50": 14.4}
{"smiles": "Cc1ccc(-c2noc(CSc3nnnn3C3CCCCC3)n2)cc1", "IC50": 12.9}
{"smiles": "Oc1c(CN2CCCCC2)cc(COCc2ccccc2)c2cccnc12", "IC50": 13.2}
{"smiles": "O=C(NCc1ccco1)c1sc(=S)n2c1[nH]c(=O)c1ccccc12", "IC50": 1.26}
{"smiles": "CCOC(=O)c1cc2sc(C)cc2n1C(C)C(=O)OCC", "note": "(stereo not given)", "IC50": 60.6}
{"smiles": "CCOC(=O)c1c(-c2ccccc2)nnn1-c1nc(OCC)nc(N2CCCCC2)n1", "IC50": 20.7}
{"smiles": "O=C(Nc1ccc(S(=O)(=O)N2CCCc3ccccc32)cc1)C1CCCO1", "note": "(stereo not given)", "IC50": 19.6}
